# According to paper PMC2874265 (Journal of Medicinal Chemistry, 2010):
# Experiments:
# S. aureus ATCC 29213 = assay: S. aureus MIC, broth microdilution; assay type: cell-based; conditions: for S. aureus MIC: S. aureus ATCC 29213, broth microdilution; for MIC: Staphylococcus aureus, ATCC29213, read-out: S. aureus MIC + 2% BSA
# Summary of the method: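 Broth microdilution MIC per CLSI recommendations against S. aureus ATCC 29213. Protein-shift runs added 2% w/v bovine serum albumin to the assay. End point reproducible within one 2-fold dilution.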
# S. aureus (Smith) = assay: Murine septicaemia model of staphylococcal infection; assay type: in vivo; conditions: SC, 3, 10, or 30 mg/kg
# [1] = Mouse intravenous pharmacokinetics; assay type: in vivo
# Summary of the method: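 Mice dosed intravenously, either 3 mg/kg given individually or 2 mg/kg in a cassette. Plasma sampled at 5, 15, 30, 60, 120, 240 and 480 min and concentrations measured by LC/MS/MS. AUC, C0, CL, T1/2 and V calculated from plasma concentrations.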
SMILES,S. aureus MIC (S. aureus ATCC 29213),MIC (S. aureus ATCC 29213) [µg/mL],other results
NC(=O)c1c(F)ccc(OCc2nc3cc(C(F)(F)F)ccc3s2)c1F [8e],submicrogram/mL,–,–
NC(=O)c1c(F)ccc(OCc2nc3cc(-c4ccccc4)ccc3s2)c1F [compound 8a],–,4,–
CCOc1ccc2sc(COc3ccc(F)c(C(N)=O)c3F)nc2c1 [compound 8b],submicrogram/mL,0.5,–
NC(=O)c1c(F)ccc(OCc2nc3cc(Br)ccc3s2)c1F [compound 8d],submicrogram/mL,–,–
NC(=O)c1c(F)ccc(OCc2nc3cc(Cl)ccc3s2)c1F [compound 8j],–,2,"survival of infected mice (S. aureus (Smith)): died on day 2; V ([1]; intravenous, 2 mg/kg in a cassette): 5.8 L/kg; AUC ([1]; plasma, iv, 2 mg/kg): 100 ng·h/mL; C0 ([1]; plasma, iv, 2 mg/kg): 500 ng/mL; clearance ([1]; plasma, iv, 2 mg/kg): 315 mL/min/kg; half-life ([1]; plasma, iv, 2 mg/kg): 13 min"
CCCc1ccc2sc(COc3ccc(F)c(C(N)=O)c3F)nc2c1 [compound 11],submicrogram/mL,–,–
COc1cc2nc(COc3ccc(F)c(C(N)=O)c3F)sc2nc1Cl [compound 28d],–,> 64,–
